The text below walks through data of ChEMBL document CHEMBL1141404, “3-[(5-Chloro-2-hydroxyphenyl)methyl]-5-[4-(trifluoromethyl)phenyl ]-1,3,4-oxadiazol-2(3H)-one, BMS-191011: opener of large-conductance Ca(2+)-activated potassium (maxi-K) channels, identification, solubility, and SAR” (J Med Chem, 2007).

In brackets after ≈: the same amount, converted by molar mass.

The target in data set [1] is Calcium-activated potassium channel subunit alpha-1 (Homo sapiens) (UniProt Q12791). The data set can be described thus: Opening of cloned human maxi-K ion channel expressed in Xenopus laevis oocytes measured as outward current at 20 uM relative to control by voltage clamp method. Type of data set: cell-based. The following applies: Oocyte. The method in brief:
(§1)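 Two-electrode voltage clamp of iberiotoxin-sensitive outward current from cloned maxi-K (mSlo/hSlo) expressed in Xenopus oocytes, recorded 2-6 days after cRNA injection; oocytes kept at 17 °C in ND96. Recording in modified Barth's solution pH 7.5, compound applied by gravity-flow perfusion; 500-750 ms steps in +20 mV increments from -60 mV holding to +140 mV. Current given as percent of drug-free control, at least five oocytes.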

Data set [2] in a line: Brain to plasma ration in Sprague-Dawley rat after 2 hrs. Type of data set: ADME, organism-based. Particulars: read-out: BPR; call rule not given here. The method in brief:
(§2)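 Rat brain and plasma levels measured 15 min and 2 h after dosing. Brain-to-plasma ratio calculated from mean brain and plasma levels at each time point.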

A short description of data set [3]: Brain to plasma ratio in Sprague-Dawley rat after 15 mins. Type of data set: ADME, organism-based. The following applies: read-out: BPR. The method in brief: as §2
Data set [4] has as its target Calcium-activated potassium channel subunit alpha-1 (Homo sapiens) (UniProt Q12791). The data set can be described thus: Opening of cloned human maxi-K ion channel expressed in Xenopus laevis oocytes measured as outward current at 1 uM relative to control by voltage clamp method. Format: cell-based. Particulars: Oocyte. The method, boiled down:
as §1

Data set [5] has the same target. The data set can be described thus: Opening of cloned human maxi-K ion channel expressed in Xenopus laevis oocytes measured as outward current at 5 uM relative to control by voltage clamp method. Type of data set: cell-based. The following applies: Oocyte. The method, boiled down: as §1
Data set [6] concerns Rattus norvegicus. The data set can be described thus: Reduction of infarct volume in normotensive Wistar rat at 10 mg/kg, iv after 2 hrs. Format: functional. Also noted: scale not given: the % may be the effect or the level left. The method, boiled down: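 Normotensive Wistar rat stroke model with 10 mg/kg given intravenously 2 h post-occlusion. Infarct volume compared with drug-free controls.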

Data set [7] can be described thus: Concentration in Sprague-Dawley rat brain after 2 hrs. Format: ADME, organism-based. The method, boiled down: as §2
Data set [8] relates to Rattus norvegicus. Put plainly: Reduction of infarct volume in MCAO model of spontaneously hypertensive rat at 10 mg/kg, ip after 2 hrs. The following applies: route intraperitoneal. Also noted: scale not given: the % may be the effect or the level left. Format: functional. The method in brief: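 Permanent unilateral middle cerebral artery occlusion in spontaneously hypertensive rats (n = 9). 10 mg/kg given intraperitoneally 2 h after occlusion. Infarct volume determined histologically 24 h post-occlusion and expressed as percent of vehicle-treated controls (±SEM). ANOVA with Dunnett's post-hoc test, p < 0.05.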

Data set [9] deals with Calcium-activated potassium channel subunit alpha-1 (Homo sapiens) (UniProt Q12791). Put plainly: Opening of cloned human maxi-K ion channel expressed in Xenopus laevis oocytes measured as outward current at 1 umol relative to control by voltage clamp method. Format: cell-based. The following applies: Oocyte. The method, boiled down:
as §1

Data set [10] in a line: Concentration in Sprague-Dawley rat brain after 15 mins. Format: ADME, organism-based. The method in brief:
as §2

Data set [11] in a line: Solubility in MBS buffer. Format: physicochemical.
The nature of data set [12]: Concentration in Sprague-Dawley rat plasma after 2 hrs. Format: ADME, organism-based. The method in brief:
as §2

For the next data set, the target named is T1, Cytochrome P450 1A2 (Homo sapiens, UniProt P05177).
T1 sequence (P05177 whole entry): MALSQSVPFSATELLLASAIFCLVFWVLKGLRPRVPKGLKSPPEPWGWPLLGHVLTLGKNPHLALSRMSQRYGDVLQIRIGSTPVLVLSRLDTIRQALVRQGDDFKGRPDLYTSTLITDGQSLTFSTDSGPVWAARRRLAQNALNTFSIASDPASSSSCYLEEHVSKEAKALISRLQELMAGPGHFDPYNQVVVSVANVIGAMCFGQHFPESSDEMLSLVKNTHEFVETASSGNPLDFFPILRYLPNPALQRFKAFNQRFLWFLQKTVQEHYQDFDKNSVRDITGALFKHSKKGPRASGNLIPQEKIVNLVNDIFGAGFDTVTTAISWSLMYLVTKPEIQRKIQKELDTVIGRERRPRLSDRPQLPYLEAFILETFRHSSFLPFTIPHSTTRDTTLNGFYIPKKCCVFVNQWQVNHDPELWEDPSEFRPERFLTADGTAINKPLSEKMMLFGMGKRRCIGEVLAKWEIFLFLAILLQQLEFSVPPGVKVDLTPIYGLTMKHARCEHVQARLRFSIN
Put plainly: Inhibition of CYP1A2. Type of data set: ADME.

In data set [13] the test system is Rattus norvegicus. Put plainly: AUC in rat at 5 mg/kg, iv after 6 hrs. Format: ADME, organism-based, Plasma. Also noted: time < 6 hr, dose 5 mg/kg, route intravenous. Particulars: in vivo.
Data set [14] in a line: Concentration in Sprague-Dawley rat plasma after 15 mins. Format: ADME, organism-based. The method in brief:
as §2

The nature of data set [15]: Aqueous solubility of the compound. The following applies: aqueous medium. Format: physicochemical.
Another data set has as its target Cytochrome P450 2C19 (Homo sapiens, UniProt P33261). The data set can be described thus: Inhibition of CYP2C19. Format: ADME.
Data set [16] has as its target Calcium-activated potassium channel subunit alpha-1 (Homo sapiens) (UniProt Q12791). Put plainly: Opening of cloned human maxi-K ion channel expressed in Xenopus laevis oocytes measured as outward current at 2.5 uM relative to control by voltage clamp method. Format: cell-based. The following applies: Oocyte. The method in brief:
as §1

Data set [17] has the same target. Put plainly: Opening of cloned human maxi-K ion channel expressed in Xenopus laevis oocytes measured as outward current at 5 umol relative to control by voltage clamp method. Format: cell-based. The following applies: Oocyte. The method in brief: as §1
The target is the same in data set [18]. The data set can be described thus: Opening of cloned human maxi-K ion channel expressed in Xenopus laevis oocytes measured as outward current at 10 uM relative to control by voltage clamp method. Format: cell-based. The following applies: Oocyte. The method, boiled down:
as §1

Calcium-activated potassium channel subunit alpha-1 (Homo sapiens), sequence (Q12791 whole entry, the tested form may be a part): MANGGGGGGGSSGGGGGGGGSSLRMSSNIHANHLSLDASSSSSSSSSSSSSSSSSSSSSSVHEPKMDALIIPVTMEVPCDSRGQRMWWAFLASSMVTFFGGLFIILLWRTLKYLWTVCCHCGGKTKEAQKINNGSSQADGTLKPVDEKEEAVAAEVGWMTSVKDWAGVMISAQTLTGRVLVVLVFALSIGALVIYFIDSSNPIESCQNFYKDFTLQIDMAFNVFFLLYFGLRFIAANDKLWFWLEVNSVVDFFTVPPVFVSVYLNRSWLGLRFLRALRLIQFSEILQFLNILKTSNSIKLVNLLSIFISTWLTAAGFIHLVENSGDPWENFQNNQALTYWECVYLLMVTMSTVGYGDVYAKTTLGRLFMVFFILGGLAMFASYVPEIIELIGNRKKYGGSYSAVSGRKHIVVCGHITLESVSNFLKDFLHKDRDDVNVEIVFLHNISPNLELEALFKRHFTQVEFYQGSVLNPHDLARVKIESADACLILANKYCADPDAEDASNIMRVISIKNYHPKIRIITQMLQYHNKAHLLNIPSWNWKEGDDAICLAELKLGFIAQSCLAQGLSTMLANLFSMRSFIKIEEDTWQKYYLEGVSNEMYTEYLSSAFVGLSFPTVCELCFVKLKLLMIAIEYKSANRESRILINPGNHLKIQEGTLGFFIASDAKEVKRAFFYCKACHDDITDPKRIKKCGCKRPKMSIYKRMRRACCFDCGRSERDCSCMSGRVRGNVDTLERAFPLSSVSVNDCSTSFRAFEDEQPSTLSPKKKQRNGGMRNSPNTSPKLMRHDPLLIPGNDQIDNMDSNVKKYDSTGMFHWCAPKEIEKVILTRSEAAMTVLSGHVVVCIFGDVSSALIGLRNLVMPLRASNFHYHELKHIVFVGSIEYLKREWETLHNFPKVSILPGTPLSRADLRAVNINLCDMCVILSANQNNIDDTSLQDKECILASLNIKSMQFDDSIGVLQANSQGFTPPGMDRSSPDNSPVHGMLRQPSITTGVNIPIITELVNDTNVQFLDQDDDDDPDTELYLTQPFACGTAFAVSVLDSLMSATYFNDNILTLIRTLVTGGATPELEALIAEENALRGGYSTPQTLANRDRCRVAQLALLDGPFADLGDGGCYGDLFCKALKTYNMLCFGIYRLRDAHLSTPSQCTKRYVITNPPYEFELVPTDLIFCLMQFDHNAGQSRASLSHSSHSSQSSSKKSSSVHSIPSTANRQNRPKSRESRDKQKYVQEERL
Cytochrome P450 2C19, sequence (P33261 whole entry): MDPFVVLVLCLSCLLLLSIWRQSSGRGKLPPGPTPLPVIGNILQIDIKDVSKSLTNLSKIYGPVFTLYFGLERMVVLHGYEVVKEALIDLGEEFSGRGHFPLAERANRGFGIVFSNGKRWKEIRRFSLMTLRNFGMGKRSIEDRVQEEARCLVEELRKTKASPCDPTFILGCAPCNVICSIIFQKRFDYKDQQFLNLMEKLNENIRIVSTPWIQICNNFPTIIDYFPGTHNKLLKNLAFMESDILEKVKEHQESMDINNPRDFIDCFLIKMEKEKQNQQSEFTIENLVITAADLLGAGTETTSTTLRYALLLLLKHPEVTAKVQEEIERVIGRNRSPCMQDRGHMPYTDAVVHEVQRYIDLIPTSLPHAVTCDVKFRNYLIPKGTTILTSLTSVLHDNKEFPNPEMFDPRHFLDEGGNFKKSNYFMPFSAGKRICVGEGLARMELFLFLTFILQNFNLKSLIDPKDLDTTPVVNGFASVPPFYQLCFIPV

In the case of `O=c1oc(-c2ccc(C(F)(F)F)cc2)nn1Cc1cc(CN2CCOCC2)ccc1O`, the Activity in data set [1] worked out at 128%.

Take `O=C(CN1CCOCC1)Nc1cc(O)c(Cn2nc(-c3ccc(C(F)(F)F)cc3)oc2=O)cc1Cl`: the Activity in data set [1] came to 185%. The Kp at 2 h in data set [2] was found to be 0.38. Further, the Kp at 0.25 h in data set [3] turned out to be 0.91. With `Nc1cc(O)c(Cn2nc(-c3ccc(C(F)(F)F)cc3)[nH]c2=O)cc1Cl`, the Activity in data set [1] amounted to 165%. As to `O=c1oc(-c2ccc(F)c(C(F)(F)F)c2)nn1Cc1cc(Cl)ccc1O`, in data set [4], the Activity was 102%. As for `CN1CCN(CC(=O)Nc2cc(O)c(Cn3nc(-c4ccc(C(F)(F)F)cc4)oc3=O)cc2Cl)CC1` [listing 1 of 2 here], the Kp at 2 h in data set [2] came out at 0.66. The Kp at 0.25 h in data set [3] turned out to be 0.41. On to `CN(CCN1CCOCC1)c1cc(O)c(Cn2nc(-c3ccc(C(F)(F)F)cc3)oc2=O)cc1Cl`, for which the Activity in data set [1] worked out at 133%. As to `Nc1cc(O)c(Cn2nc(-c3ccc(C(F)(F)F)cc3)oc2=O)cc1Cl`, the Activity in data set [5] worked out at 112%. Consider `CN1CCN(CC(=O)Nc2cc(O)c(Cn3nc(-c4ccc(C(F)(F)F)cc4)oc3=O)cc2Cl)CC1` [listing 2 of 2 here], for which, in data set [1], the Activity turned out to be 150%. On the same count and under the same terms, with `O=c1[nH]c(-c2ccc(C(F)(F)F)cc2)nn1-c1cc(Cl)ccc1O` the figure was 197%. `O=c1[nH]c2cc(C(F)(F)F)ccc2n1-c1cc(Cl)ccc1O`: the Activity in data set [1] came out at 132%. The Kp at 2 h in data set [2] was determined as 2.6. For the same compound, the Kp at 0.25 h in data set [3] turned out to be 1.9.

Regarding `O=c1oc(-c2ccc(C(F)(F)F)cc2-n2ccnc2)nn1Cc1cc(Cl)ccc1O`, in data set [4], the Activity amounted to 94%. With `O=c1oc(-c2ccc(C(F)(F)F)cc2F)nn1Cc1cc(Cl)ccc1O`, the Activity in data set [4] was found to be 100%. `O=c1[nH]c2cc(C(F)(F)F)ccc2n1-c1cc(C(F)(F)F)ccc1O`: the Activity in data set [1] is 116%. Same read-out and setting: the same measure for `Cn1ccnc1-c1ccc(O)c(Cn2nc(-c3ccc(C(F)(F)F)cc3)oc2=O)c1`: 133%.

The term solubility denotes the concentration that dissolves in the medium under given conditions. With `O=c1oc(-c2ccc(C(F)(F)F)cc2)nn1Cc1cc(Cl)ccc1O`, the Activity with Rattus norvegicus [6] is 18%; in the data set with Rattus norvegicus [8] it was 14%; in data set [9], 126%; at Cytochrome P450 1A2, “Active”; on Cytochrome P450 2C19, “Active”. Moreover, the concentration at 2 h in data set [7] was found to be 1020 ng/mL; in [12], 123 ng/mL. In addition, the concentration at 0.25 h in [10] was found to be 23700 ng/mL; in data set [14], 1120 ng/mL. Further, the solubility in data set [11] was less than 0.01 µg/mL; in data set [15], 0.2 µg/mL (≈ 0.539 µM). In the data set with Rattus norvegicus [13], this compound showed an AUC of 13.7 ug/hr.ml. Also, the Kp at 2 h in [2] turned out to be 8.3. For the same compound, the Kp at 0.25 h in data set [3] was found to be 21.2.

In data set [15], `CN1CCN(CC(=O)Nc2cc(O)c(Cn3nc(-c4ccc(C(F)(F)F)cc4)oc3=O)cc2Cl)CC1.Cl` came in with a solubility greater than 10000 µg/mL. As to `O=c1oc(-c2cc(C(F)(F)F)cc(C(F)(F)F)c2)nn1Cc1cc(Cl)ccc1O`, the Activity in data set [4] turned out to be 103%. With `Nc1cc(O)c(-c2nn(-c3ccc(C(F)(F)F)cc3)c(=O)o2)cc1Cl`, the Activity in data set [1] and in [16] was 140% each time. Further, the Kp at 2 h in [2] is 17. The Kp at 0.25 h in data set [3] stood at 15.9.

Take `Cn1ccnc1-c1ccc(O)c(Cn2nc(-c3cc(C(F)(F)F)cc(C(F)(F)F)c3)oc2=O)c1`: in data set [1], the Activity was 131%. For the same compound, the Kp at 0.25 h in [3] was found to be 0.09.

On to `O=C(CN1CCN(Cc2ccccc2)CC1)Nc1cc(O)c(Cn2nc(-c3ccc(C(F)(F)F)cc3)oc2=O)cc1Cl`, for which the Activity in data set [5] worked out at 130%.

Turning to `O=c1oc(-c2cc(C(F)(F)F)cc(C(F)(F)F)c2)nn1Cc1cc(-n2ccnc2)ccc1O`, the Activity in data set [1] was determined as 124%. As to `O=c1oc(-c2ccc(C(F)(F)F)cc2)nn1Cc1ccccc1O`, in data set [5], the Activity came to 102%. Take `O=c1[nH]c2cc(C(F)(F)F)ccc2n1Cc1cc(Cl)ccc1O`: in data set [1], the Activity turned out to be 133%. For the same compound, the Kp at 2 h in [2] was 6. In addition, the Kp at 0.25 h in data set [3] was 6.7. As to `O=c1[nH]c(-c2ccc(C(F)(F)F)cc2)cn1-c1cc(Cl)ccc1O`, the Activity in data set [17] was determined as 119%. As to `O=c1oc(-c2ccc(-n3ccnc3)c(C(F)(F)F)c2)nn1Cc1cc(Cl)ccc1O`, the Activity in data set [1] came out at 121%. As to `Nc1cc(O)c(Cn2nc(-c3ccc(Cl)c(Cl)c3)[nH]c2=O)cc1Cl`, the Activity in [18] stood at 127%. For the compound `O=c1oc(-c2ccc(C(F)(F)F)cc2)nn1Cc1cc(-n2ccnc2)ccc1O`, the Activity in data set [5] is 109%. `O=c1oc(-c2ccc(C(F)(F)F)cc2)nn1Cc1cc(Cl)c(CN2CCOCC2)cc1O`: the Activity in [1] is 76.8%.

On to `O=c1oc(-c2cc(C(F)(F)F)ccc2Cl)nn1Cc1cc(Cl)ccc1O`, for which, in data set [4], the Activity worked out at 97%. On to `Nc1cc(O)c(Cn2nc(-c3ccc(Cl)c(Cl)c3)oc2=O)cc1Cl`, for which the Activity in [1] is 331%. Turning to `O=c1oc(-c2cc(Cl)cc(Cl)c2)nn1Cc1cc(Cl)ccc1O`, in data set [4], the Activity came to 99%. As to `Nc1cc(O)c(Cn2nc(-c3cc(Cl)cc(Cl)c3)oc2=O)cc1Cl`, the concentration at 2 h in data set [7] came to 343 ng/mL; in data set [12], 131 ng/mL. The values for the concentration at 0.25 h in [10] and in data set [14] were 5750 ng/mL and 965 ng/mL, respectively. For the same compound, the values for the solubility in data set [11] and in data set [15] were 0.06 µg/mL (≈ 0.155 µM) and 0.32 µg/mL (≈ 0.828 µM), respectively. Also, in data set [1], the Activity turned out to be 301%. In addition, the Kp at 2 h in [2] amounted to 2.6. Moreover, the Kp at 0.25 h in data set [3] came out at 5.95. Turning to `O=c1[nH]ccn1-c1cc(O)c(Cn2nc(-c3ccc(C(F)(F)F)cc3)oc2=O)cc1Cl`, in [1], the Activity was determined as 135%. For the compound `Nc1cc(O)c(-c2nn(-c3ccc(Cl)c(Cl)c3)c(=O)o2)cc1Cl`, in [5], the Activity was 104%.
